Results as given in ChEMBL document CHEMBL3421533, “The Discovery of Orally Bioavailable Tyrosine Threonine Kinase (TTK) Inhibitors: 3-(4-(heterocyclyl)phenyl)-1H-indazole-5-carboxamides as Anticancer Agents” (J Med Chem, 2015).
Calls of active or inactive are those of the source. The rule behind the calls is not given here.

Columns and labels:
[1] = target: T1, Dual specificity protein kinase TTK (Homo sapiens, UniProt P33981); assay: Inhibition of amino terminal GST-fused full length human TTK using His6-SUMO-TTK-N as substrate preincubated for 15 mins prior to ATP addition by indirect ELISA detection system
T1 sequence (P33981 whole entry): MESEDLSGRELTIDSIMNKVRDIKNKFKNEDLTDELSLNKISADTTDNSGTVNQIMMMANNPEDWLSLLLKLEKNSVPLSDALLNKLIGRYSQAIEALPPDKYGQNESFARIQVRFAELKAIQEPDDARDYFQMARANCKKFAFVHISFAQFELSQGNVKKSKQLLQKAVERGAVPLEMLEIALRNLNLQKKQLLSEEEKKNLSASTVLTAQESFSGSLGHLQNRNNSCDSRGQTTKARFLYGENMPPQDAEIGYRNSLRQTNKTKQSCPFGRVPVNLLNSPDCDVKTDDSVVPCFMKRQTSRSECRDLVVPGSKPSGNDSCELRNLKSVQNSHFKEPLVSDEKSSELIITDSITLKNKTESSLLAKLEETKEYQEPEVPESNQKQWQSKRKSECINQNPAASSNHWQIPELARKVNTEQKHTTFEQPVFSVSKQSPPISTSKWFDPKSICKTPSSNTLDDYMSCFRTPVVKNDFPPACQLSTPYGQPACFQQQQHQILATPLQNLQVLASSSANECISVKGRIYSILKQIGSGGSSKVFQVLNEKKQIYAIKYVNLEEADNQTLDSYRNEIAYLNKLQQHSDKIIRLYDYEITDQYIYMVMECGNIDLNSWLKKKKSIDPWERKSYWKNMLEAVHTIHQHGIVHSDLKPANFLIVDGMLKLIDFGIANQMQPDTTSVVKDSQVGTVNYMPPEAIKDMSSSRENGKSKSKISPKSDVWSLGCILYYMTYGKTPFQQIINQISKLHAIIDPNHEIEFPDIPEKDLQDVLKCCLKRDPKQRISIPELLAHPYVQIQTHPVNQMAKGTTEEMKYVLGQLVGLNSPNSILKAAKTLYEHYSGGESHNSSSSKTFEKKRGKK

[2] = Cytotoxicity against human HCT116 cells after 5 days by sulforhodamine B assay; type: functional, HCT-116
How it was run: (§1)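 Cancer lines were seeded at 800–6000 cells per well according to growth rate, 24 h before compound overlay. After culture, cells were fixed in situ and stained with sulforhodamine B. GI50 values were derived by curve fitting.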

MDA-MB-468 = assay: Cytotoxicity against human MDA-MB-468 cells after 5 days by sulforhodamine B assay; type: functional; how it was run: as §1
Aurora kinase A = target: T2, Aurora kinase A (Homo sapiens, UniProt O14965); assay: Inhibition of recombinant AURKA (unknown origin) preincubated for 15 mins prior to ATP addition by FRET-based homogenous assay
T2 sequence (O14965 whole entry): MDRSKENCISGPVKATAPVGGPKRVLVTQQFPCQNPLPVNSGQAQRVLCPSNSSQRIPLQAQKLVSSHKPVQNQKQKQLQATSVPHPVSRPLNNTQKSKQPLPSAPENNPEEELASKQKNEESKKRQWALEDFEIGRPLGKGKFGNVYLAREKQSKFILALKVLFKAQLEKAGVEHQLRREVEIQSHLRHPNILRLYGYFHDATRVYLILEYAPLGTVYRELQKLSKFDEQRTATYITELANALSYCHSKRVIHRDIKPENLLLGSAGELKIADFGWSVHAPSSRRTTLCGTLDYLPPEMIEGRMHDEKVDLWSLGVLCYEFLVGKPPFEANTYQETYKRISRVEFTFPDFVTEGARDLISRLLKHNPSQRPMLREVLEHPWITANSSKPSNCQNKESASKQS

[3] = target: Vascular endothelial growth factor receptor 2 (Homo sapiens, UniProt P35968); assay: Inhibition of recombinant KDR (unknown origin) preincubated for 15 mins prior to ATP addition by FRET-based homogenous assay
[4] = (§2) Half life in mouse liver microsomes at 1 uM by LC-MS analysis; type: ADME; conditions: liver microsomes
[5] = (§3) Half life in rat liver microsomes at 1 uM by LC-MS analysis; type: ADME; conditions: liver microsomes
[6] = target: Aurora kinase B/Inner centromere protein (Homo sapiens, UniProt Q96GD4); assay: Inhibition of AURKB/INCENP (unknown origin) preincubated for 15 mins prior to ATP addition by FRET-based homogenous assay; type: protein-complex assay
How it was run: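 The enzyme was AURKB/INCENP in a FRET-based homogeneous assay run to kit specifications, with ATP at 128 μM. […] Each IC50 came from a single determination, reported with its standard fitting error.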

[7] = Cell cycle arrest in human HCT116 cells assessed as 8N cells at 0.05 uM measured at 48 hrs by flow cytometric analysis relative to control; type: functional, cell-based; conditions: HCT-116
How it was run: (§4)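 HCT116 cells in 6-well plates were exposed to compound or DMSO for 48 h at 37 °C, 5% CO₂. Cells were trypsinized, fixed in cold 70% ethanol and stained overnight at 4 °C with 50 μg/mL propidium iodide plus RNaseA. DNA content was read by flow cytometry, and 8N and 16N fractions were normalized to the DMSO control.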

[8] = Cell cycle arrest in human HCT116 cells assessed as 16N cells at 0.05 uM measured at 48 hrs by flow cytometric analysis relative to control; type: functional, cell-based; conditions: HCT-116; how it was run: as §4
[9] = Cell cycle arrest in human HCT116 cells assessed as 8N cells at 0.1 uM measured at 48 hrs by flow cytometric analysis relative to control; type: functional, cell-based; conditions: HCT-116; how it was run: as §4
[10] = Cell cycle arrest in human HCT116 cells assessed as 16N cells at 0.1 uM measured at 48 hrs by flow cytometric analysis relative to control; type: functional, cell-based; conditions: HCT-116; how it was run: as §4
[11] = Cell cycle arrest in human HCT116 cells assessed as 8N cells at 0.2 uM measured at 48 hrs by flow cytometric analysis relative to control; type: functional, cell-based; conditions: HCT-116; how it was run: as §4
[12] = Cell cycle arrest in human HCT116 cells assessed as 16N cells at 0.2 uM measured at 48 hrs by flow cytometric analysis relative to control; type: functional, cell-based; conditions: HCT-116; how it was run: as §4
[13] = Cell cycle arrest in human HCT116 cells assessed as 8N cells at 0.5 uM measured at 48 hrs by flow cytometric analysis relative to control; type: functional, cell-based; conditions: HCT-116; how it was run: as §4
[14] = Cell cycle arrest in human HCT116 cells assessed as 16N cells at 0.5 uM measured at 48 hrs by flow cytometric analysis relative to control; type: functional, cell-based; conditions: HCT-116; how it was run: as §4
[15] = Cell cycle arrest in human HCT116 cells assessed as 8N cells at 1 uM measured at 48 hrs by flow cytometric analysis relative to control; type: functional, cell-based; conditions: HCT-116; how it was run: as §4
[16] = Cell cycle arrest in human HCT116 cells assessed as 16N cells at 1 uM measured at 48 hrs by flow cytometric analysis relative to control; type: functional, cell-based; conditions: HCT-116; how it was run: as §4
[17] = Cell cycle arrest in human HCT116 cells assessed as 8N cells at 3 uM measured at 48 hrs by flow cytometric analysis relative to control; type: functional, cell-based; conditions: HCT-116; how it was run: as §4
[18] = Cell cycle arrest in human HCT116 cells assessed as 16N cells at 3 uM measured at 48 hrs by flow cytometric analysis relative to control; type: functional, cell-based; conditions: HCT-116; how it was run: as §4
HCT-116 [19] = assay: Induction of cytokinesis with gain or loss in chromosomes in human HCT116 cells at 500 nM after 28 hrs by DAPI-staining based fluorescence microscopic analysis; type: functional, cell-based
HCT-116 [20] = assay: Cytotoxicity against human HCT116 cells assessed as decrease in cell viability after 24 hrs; type: functional, cell-based
HCT-116 [21] = assay: Induction of apoptosis in human HCT116 cells assessed as induction of PARP cleavage after 24 hrs; type: functional, cell-based
[22] = Induction of apoptosis in human HCT116 cells assessed as upregulation of phospho-H2AX level after 24 hrs; type: functional, cell-based; conditions: HCT-116
[23] = Induction of apoptosis in human HCT116 cells assessed as upregulation of p53 level after 24 hrs; type: functional, cell-based; conditions: HCT-116
[24] = Cytotoxicity against human OVCAR3 cells after 5 days by sulforhodamine B assay; type: functional, OVCAR-3
Cytochrome P450 3A4 = Cytochrome P450 3A4 (Homo sapiens, UniProt P08684); assay: Inhibition of human CYP3A4 using BFC as substrate preincubated for 10 mins followed by enzyme/substrate addition measured after 30 mins by fluorescence assay; type: ADME
Liver = assay: as §2; type: ADME; conditions: microsomes, 1 µM
Liver microsome = assay: as §3; type: ADME; conditions: microsomes, 1 µM
[25] = Cmax in athymic CD1 nude mouse at 10 mg/kg, po by LC-MS/MS analysis; type: ADME, organism-based; parameters: dose 10 mg/kg, route oral; conditions: athymic CD1 nude, in vivo
[26] = AUCinfinity in athymic CD1 nude mouse at 10 mg/kg, po by LC-MS/MS analysis; type: ADME, organism-based, Plasma; parameters: time infinity, dose 10 mg/kg, route oral; conditions: athymic CD1 nude, plasma
[27] = Clearance in Sprague-Dawley rat at 1 mg/kg, iv by LC-MS/MS analysis; type: ADME, organism-based; parameters: dose 1 mg/kg, route intravenous; conditions: in vivo
[28] = Half life in Sprague-Dawley rat at 1 mg/kg, iv by LC-MS/MS analysis; type: ADME, organism-based; parameters: dose 1 mg/kg, route intravenous; conditions: in vivo
[29] = AUCinfinity in Sprague-Dawley rat at 1 mg/kg, iv by LC-MS/MS analysis; type: ADME, organism-based; parameters: time infinity, dose 1 mg/kg, route intravenous; conditions: plasma
[30] = AUCinfinity in Sprague-Dawley rat at 5 mg/kg, po by LC-MS/MS analysis; type: ADME, organism-based; parameters: time infinity, dose 5 mg/kg, route oral; conditions: plasma
[31] = Oral bioavailability in Sprague-Dawley rat at 5 mg/kg by LC-MS/MS analysis; type: ADME, organism-based; conditions: in vivo
[32] = Homo sapiens, MDA-MB-468, 120 h

Chain of Vascular endothelial growth factor receptor 2 (P35968 whole entry): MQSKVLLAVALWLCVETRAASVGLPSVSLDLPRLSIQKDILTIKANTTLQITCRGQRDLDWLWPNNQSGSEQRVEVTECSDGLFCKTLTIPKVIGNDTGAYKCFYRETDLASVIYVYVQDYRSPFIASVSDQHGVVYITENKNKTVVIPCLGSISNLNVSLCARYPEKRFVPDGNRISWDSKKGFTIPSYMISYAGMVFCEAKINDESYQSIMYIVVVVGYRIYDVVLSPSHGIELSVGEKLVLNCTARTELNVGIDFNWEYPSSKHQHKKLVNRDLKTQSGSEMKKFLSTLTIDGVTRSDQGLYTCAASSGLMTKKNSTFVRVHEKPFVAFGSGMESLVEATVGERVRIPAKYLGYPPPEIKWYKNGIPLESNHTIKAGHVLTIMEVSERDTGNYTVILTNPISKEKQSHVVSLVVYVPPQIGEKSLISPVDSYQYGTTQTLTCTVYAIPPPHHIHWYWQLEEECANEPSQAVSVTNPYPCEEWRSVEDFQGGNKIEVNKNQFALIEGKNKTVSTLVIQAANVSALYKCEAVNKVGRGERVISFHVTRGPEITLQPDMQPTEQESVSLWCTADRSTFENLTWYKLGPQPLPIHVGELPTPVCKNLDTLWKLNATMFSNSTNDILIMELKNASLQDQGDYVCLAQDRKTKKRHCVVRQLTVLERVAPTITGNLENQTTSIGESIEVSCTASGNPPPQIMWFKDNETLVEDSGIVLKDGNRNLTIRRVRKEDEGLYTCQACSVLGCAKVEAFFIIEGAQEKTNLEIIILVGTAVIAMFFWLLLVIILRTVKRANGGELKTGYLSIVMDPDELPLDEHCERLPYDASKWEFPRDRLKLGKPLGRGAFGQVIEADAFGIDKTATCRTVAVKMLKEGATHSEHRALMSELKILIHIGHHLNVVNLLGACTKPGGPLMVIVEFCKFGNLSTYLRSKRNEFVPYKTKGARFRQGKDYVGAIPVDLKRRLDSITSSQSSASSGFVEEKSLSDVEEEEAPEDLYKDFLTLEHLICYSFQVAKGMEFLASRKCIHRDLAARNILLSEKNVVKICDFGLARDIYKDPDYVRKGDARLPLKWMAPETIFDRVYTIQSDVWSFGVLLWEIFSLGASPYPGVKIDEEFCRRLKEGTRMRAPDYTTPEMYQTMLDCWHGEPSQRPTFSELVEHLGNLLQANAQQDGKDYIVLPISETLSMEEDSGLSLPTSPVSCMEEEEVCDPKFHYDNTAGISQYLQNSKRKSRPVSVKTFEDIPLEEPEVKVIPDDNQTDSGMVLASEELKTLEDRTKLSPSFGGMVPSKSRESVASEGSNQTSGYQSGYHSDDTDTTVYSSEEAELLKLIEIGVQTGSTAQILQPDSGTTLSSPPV
Chain of Aurora kinase B/Inner centromere protein (Q96GD4 whole entry): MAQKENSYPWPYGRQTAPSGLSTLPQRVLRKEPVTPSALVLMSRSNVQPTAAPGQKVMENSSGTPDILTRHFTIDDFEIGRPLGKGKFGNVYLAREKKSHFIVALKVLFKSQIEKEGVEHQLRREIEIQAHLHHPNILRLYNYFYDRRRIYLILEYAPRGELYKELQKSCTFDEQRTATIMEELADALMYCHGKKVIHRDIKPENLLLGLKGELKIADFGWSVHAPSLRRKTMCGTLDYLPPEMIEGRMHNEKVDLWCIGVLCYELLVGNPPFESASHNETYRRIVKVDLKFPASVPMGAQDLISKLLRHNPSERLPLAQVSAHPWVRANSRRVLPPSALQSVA
Chain of Aurora kinase B/Inner centromere protein (Q9NQS7 whole entry, further chain): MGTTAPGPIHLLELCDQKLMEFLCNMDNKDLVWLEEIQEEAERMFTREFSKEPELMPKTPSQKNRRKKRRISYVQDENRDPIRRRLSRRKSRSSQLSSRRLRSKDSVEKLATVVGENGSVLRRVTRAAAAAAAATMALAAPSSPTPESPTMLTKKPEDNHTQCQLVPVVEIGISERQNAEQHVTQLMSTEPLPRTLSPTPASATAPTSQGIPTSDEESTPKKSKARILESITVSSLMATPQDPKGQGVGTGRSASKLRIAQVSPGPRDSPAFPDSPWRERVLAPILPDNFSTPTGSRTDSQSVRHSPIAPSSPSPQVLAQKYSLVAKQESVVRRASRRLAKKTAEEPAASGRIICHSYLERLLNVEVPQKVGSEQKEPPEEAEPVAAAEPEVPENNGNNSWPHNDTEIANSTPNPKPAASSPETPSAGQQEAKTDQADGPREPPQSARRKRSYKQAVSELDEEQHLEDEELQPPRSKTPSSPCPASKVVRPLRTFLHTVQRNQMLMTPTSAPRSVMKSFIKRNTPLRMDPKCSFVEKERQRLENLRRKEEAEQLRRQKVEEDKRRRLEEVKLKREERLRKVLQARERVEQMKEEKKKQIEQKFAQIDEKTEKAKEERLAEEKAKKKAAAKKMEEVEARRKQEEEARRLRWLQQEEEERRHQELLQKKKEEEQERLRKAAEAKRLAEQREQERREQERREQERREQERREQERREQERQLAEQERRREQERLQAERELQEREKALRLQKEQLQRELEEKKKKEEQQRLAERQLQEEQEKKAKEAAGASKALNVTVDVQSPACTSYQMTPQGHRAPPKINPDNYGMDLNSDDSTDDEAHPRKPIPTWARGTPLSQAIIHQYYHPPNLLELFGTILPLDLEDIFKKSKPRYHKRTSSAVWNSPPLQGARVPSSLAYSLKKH
Chain of Cytochrome P450 3A4 (P08684 whole entry): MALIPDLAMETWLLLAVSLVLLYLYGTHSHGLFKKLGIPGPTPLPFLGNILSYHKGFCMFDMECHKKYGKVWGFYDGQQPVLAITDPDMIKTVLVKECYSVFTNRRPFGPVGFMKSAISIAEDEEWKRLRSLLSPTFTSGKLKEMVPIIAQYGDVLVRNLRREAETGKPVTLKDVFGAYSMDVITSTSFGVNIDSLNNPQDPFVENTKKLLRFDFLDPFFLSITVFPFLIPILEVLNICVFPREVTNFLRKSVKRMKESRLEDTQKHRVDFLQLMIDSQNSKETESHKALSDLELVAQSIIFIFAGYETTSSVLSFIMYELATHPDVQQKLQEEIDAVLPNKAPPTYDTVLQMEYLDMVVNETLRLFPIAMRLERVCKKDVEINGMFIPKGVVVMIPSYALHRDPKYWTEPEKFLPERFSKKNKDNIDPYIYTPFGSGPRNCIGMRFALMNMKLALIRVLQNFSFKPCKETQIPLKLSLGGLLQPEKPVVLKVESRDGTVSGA

CN1CCC(Oc2ccc(-c3n[nH]c4ccc(C(=O)NC(c5ccsc5)C5CCCC5)cc34)cc2)CC1 (racemic)
IC50 [1]: 2.7 nM | GI50 ([2]; Homo sapiens, HCT-116, 120 h): 17 nM | GI50 (MDA-MB-468; [32]): 90 nM | IC50 (Aurora kinase A): 2000 nM | IC50 [3]: 2900 nM | half-life at 1 µM [4]: 21 min | half-life at 1 µM [5]: 24 min

O=C(CC1(N2CCOCC2)CCCCC1)Nc1ccc2[nH]nc(-c3ccc(N4CCOCC4)cc3)c2c1
IC50 [1]: 12 nM | GI50 ([2]; Homo sapiens, HCT-116, 120 h): 94 nM | GI50 (MDA-MB-468; [32]): 440 nM | IC50 (Aurora kinase A): 2100 nM | IC50 [3]: 1200 nM | half-life at 1 µM [4]: 5.8 min | half-life at 1 µM [5]: 10 min

O=C(NCC1(N2CCOCC2)CCCCC1)c1ccc2[nH]nc(-c3ccc(N4CCOCC4)cc3)c2c1
IC50 [1]: 7.7 nM | GI50 ([2]; Homo sapiens, HCT-116, 120 h): 39 nM | GI50 (MDA-MB-468; [32]): 190 nM | IC50 [6]: 750 nM | IC50 (Aurora kinase A): 2300 nM | IC50 [3]: 3800 nM | half-life at 1 µM [4]: 1.7 min | half-life at 1 µM [5]: 1.5 min

O=C(N[C@@H](c1ccccn1)C1CC1)c1ccc2[nH]nc(-c3ccc(N4[C@H]5CC[C@H]4CC(O)C5)cc3)c2c1 (stereo in doubt; 75)
Activity [7]: 1% | Activity [8]: 0% | Activity [9]: 1.8% | Activity [10]: 0.2% | Activity [11]: 5.8% | Activity [12]: 1.4% | Activity [13]: 8.3% | Activity [14]: 2.7% | Activity [15]: 7.9% | Activity [16]: 2.3% | Activity [17]: 9.4% | Activity [18]: 2.9% | Activity (HCT-116 [19]): Active | Activity (HCT-116 [20]): Active | Activity (HCT-116 [21]): Active | Activity [22]: Active | Activity [23]: Active

CN1CCC(Oc2ccc(-c3n[nH]c4ccc(NC(=O)C(c5ccsc5)C5CCCC5)cc34)cc2)CC1 (racemic)
IC50 [1]: 8 nM | GI50 ([2]; Homo sapiens, HCT-116, 120 h): 59 nM | GI50 (MDA-MB-468; [32]): 190 nM | IC50 (Aurora kinase A): 2300 nM | half-life at 1 µM [4]: 29 min | half-life at 1 µM [5]: 15 min

O=C(N[C@H](c1ccccn1)C1CCCC1)c1ccc2[nH]nc(-c3ccc(N4[C@H]5CC[C@H]4CC(O)C5)cc3)c2c1 (stereo in doubt; 88)
IC50 [1]: 1.8 nM | GI50 [2]: 38 nM | GI50 (MDA-MB-468): 74 nM | GI50 [24]: 130 nM | IC50 [6]: 6600 nM | IC50 (Cytochrome P450 3A4): 800 nM | t1/2 (Liver): 35 min | t1/2 (Liver microsome): 21 min

O=C(N[C@H](c1ccccn1)C1CCCC1)c1ccc2[nH]nc(-c3ccc(N4[C@H]5CC[C@H]4CC(O)C5)cc3)c2c1 (stereo in doubt; 76)
IC50 [1]: 4.3 nM | GI50 [2]: 8 nM | GI50 (MDA-MB-468): 20 nM | GI50 [24]: 50 nM | IC50 [6]: > 6300 nM | IC50 (Cytochrome P450 3A4): 820 nM | half-life at 1 µM [4]: > 60 min | t1/2 (Liver microsome): > 60 min | Cmax [25]: 1500 ng/mL | AUC(0-inf) [26]: 2600 ng·h/mL | clearance [27]: 91 mL/min/kg | half-life [28]: 46.8 min | AUC(0-inf) [29]: 190 ng·h/mL | AUC(0-inf) [30]: 130 ng·h/mL | bioavailability [31]: 13%
